Consider one compound from ChEMBL document CHEMBL5036319, “Discovery of Novel Benzothiazepinones as Irreversible Covalent Glycogen Synthase Kinase 3β Inhibitors for the Treatment of Acute Promyelocytic Leukemia” (J Med Chem, 2021).

pIC50: −log10 of the molar value. The source made the active and inactive calls. No cut-off for these calls is given here.

As usually defined, the pIC50 is the IC50 on a negative log10 scale, so that one unit is a factor of ten. In general, AUC refers to the area under the concentration-time curve, a measure of exposure. The term AUC(0-t) denotes the area under the concentration-time curve up to a stated or last time point.

Data set [1] in a line: Induction in caspase-mediated apoptosis in human NB4-DR1 cells assessed as early apoptotic cells at 12.5 uM incubated for 24 hrs by Annexin V-FITC/propidium iodide staining based flow cytometry analysis (reference value: 1.43%). It is filed as functional. In general terms: A flow cytometer gives signals particle by particle.
Data set [2] in a line: Induction in caspase-mediated apoptosis in human NB-4 cells assessed as necrotic cells at 50 uM incubated for 24 hrs by Annexin V-FITC/Propidium iodide staining based flow cytometry analysis (reference value: 0.352%). It is filed as functional.
The nature of data set [3]: Induction in caspase-mediated apoptosis in human NB-4 cells assessed as early apoptotic cells at 25 uM incubated for 24 hrs in presence of Z-VAD-FMK by Annexin V-FITC/propidium iodide staining based flow cytometry analysis (reference value: 1.84%). The format is functional.
Data set [4] can be described thus: Induction in caspase-mediated apoptosis in human NB-4 cells assessed as necrotic cells at 100 uM incubated for 24 hrs by Annexin V-FITC/Propidium iodide staining based flow cytometry analysis (reference value: 0.352%). It is filed as functional.
In data set [5] the test system is NB-4. The data set can be described thus: Effect on glycogen synthase phosphorylation in human NB-4 cells assessed as reduction in ratio of p-GS to GS measured after 24 hrs by Western blot analysis. The format is functional, cell-based. A digest of the protocol:
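NB4 and NB4-R1 cells were treated 24 h at several concentrations and lysed in RIPA. Equal protein was immunoblotted for phospho-glycogen synthase (Ser641), total GS and β-actin, with ECL detection. Band densities were quantified as the p-GS/GS ratio. n = 3, mean ± SEM.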

Data set [6] in a line: Induction in caspase-mediated apoptosis in human NB-4 cells assessed as viable cells at 25 uM incubated for 24 hrs by Annexin V-FITC/propidium iodide staining based flow cytometry analysis (reference value: 96.6%). It is filed as functional. The settings on record: read-out: Activity.
For data set [7], the system named is NB4-DR1. The data set can be described thus: Antiproliferative activity against human NB4-DR1 cells assessed as reduction in cell viability incubated for 24 hrs by CCK-8 assay. The settings on record: NB4-DR1, 24 h. The format is functional, cell-based. Put shortly:
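Cells were grown in RPMI-1640 or high-glucose DMEM with 10% FBS at 37 °C, 5% CO2, and seeded at 3 × 10^4 cells/well. Exposure was 24 h across serial concentrations (0−1000 μM in the screen). […] Three independent experiments, mean ± SEM.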

The nature of data set [8]: Induction in caspase-mediated apoptosis in human NB4-DR1 cells assessed as late apoptotic cells at 100 uM incubated for 24 hrs by Annexin V-FITC/propidium iodide staining based flow cytometry analysis (reference value: 1.47%). It is filed as functional.
A short description of data set [9]: Cytotoxicity against human L02 assessed as cell viability at 100 uM incubated for 24 hrs by CCK-8 assay relative to control. The format is cell-based. The settings on record: L02 cells, read-out: Activity. A digest of the protocol:
(§1)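 HUVEC and LO2 normal cells were cultured in RPMI-1640 or DMEM with 10% FBS at 37 °C, 5% CO2, and seeded at 3 × 10^4 cells/well. They were exposed for 24 h to graded concentrations. CCK-8 incubation was 3 h at 37 °C, with A450 read and viability expressed versus untreated control. Three independent experiments, mean ± SEM.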

Data set [10] in a line: Induction in caspase-mediated apoptosis in human NB4-DR1 cells assessed as necrotic cells at 25 uM incubated for 24 hrs by Annexin V-FITC/propidium iodide staining based flow cytometry analysis (reference value: 0.19%). The format is functional.
The nature of data set [11]: Induction in caspase-mediated apoptosis in human NB-4 cells assessed as necrotic cells at 12.5 uM incubated for 24 hrs in presence of Z-VAD-FMK by Annexin V-FITC/propidium iodide staining based flow cytometry analysis (reference value: 0.167%). It is filed as functional.
A short description of data set [12]: Induction in caspase-mediated apoptosis in human NB-4 cells assessed as viable cells at 100 uM incubated for 24 hrs in presence of Z-VAD-FMK by Annexin V-FITC/propidium iodide staining based flow cytometry analysis (reference value: 96.8%). The format is functional. As to conditions: read-out: Activity.
A short description of data set [13]: AUCinfinity in ICR mouse at 15 mg/kg, ip administered as single dose measured upto 8 hrs by LC-MS/MS analysis. It is filed as ADME, organism-based. Set-up: route intraperitoneal, dose 15 mg/kg, time <=8. As to conditions: in vivo. Put shortly: (§2)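 Male ICR mice (30 g) given a single i.p. bolus of 15 mg/kg in corn oil. Blood taken by orbital collection into K3EDTA tubes at 0.08, 0.17, 0.5, 1, 2, 4 and 8 h, three animals per time point, giving a composite profile. Plasma proteins were precipitated with acetonitrile and analysed by LC-MS/MS. Parameters were derived by non-compartmental analysis.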

Data set [14] in a line: Induction in caspase-mediated apoptosis in human NB4-DR1 cells assessed as late apoptotic cells at 25 uM incubated for 24 hrs by Annexin V-FITC/propidium iodide staining based flow cytometry analysis (reference value: 1.47%). The format is functional.
Data set [15] in a line: Induction in caspase-mediated apoptosis in human NB-4 cells assessed as necrotic cells at 100 uM incubated for 24 hrs in presence of Z-VAD-FMK by Annexin V-FITC/propidium iodide staining based flow cytometry analysis (reference value: 0.167%). The format is functional.
A short description of data set [16]: Induction in caspase-mediated apoptosis in human NB4-DR1 cells assessed as necrotic cells at 12.5 uM incubated for 24 hrs by Annexin V-FITC/propidium iodide staining based flow cytometry analysis (reference value: 0.19%). It is filed as functional.
Data set [17] in a line: Induction in caspase-mediated apoptosis in human NB4-DR1 cells assessed as early apoptosis cells at 12.5 uM incubated for 24 hrs in presence of Z-VAD-FMK by Annexin V-FITC/propidium iodide staining based flow cytometry analysis (reference value: 0.875%). It is filed as functional.
A short description of data set [18]: Induction in caspase-mediated apoptosis in human NB4-DR1 cells assessed as late apoptotic cells at 100 uM incubated for 24 hrs in presence of Z-VAD-FMK by Annexin V-FITC/propidium iodide staining based flow cytometry analysis (reference value: 2.54%). It is filed as functional.
The nature of data set [19]: Induction in caspase-mediated apoptosis in human NB-4 cells assessed as viable cells at 12.5 uM incubated for 24 hrs by Annexin V-FITC/propidium iodide staining based flow cytometry analysis (reference value: 96.6%). It is filed as functional. As to conditions: read-out: Activity.
Data set [20] in a line: Cytotoxicity against human L02 cells assessed as cell viability at 0 to 50 uM incubated for 24 hrs by CCK-8 assay relative to control. The format is cell-based. As to conditions: dose 0-50 µM, read-out: Activity. A digest of the protocol: as §1
(In general: Tetrazolium dyes change colour on reduction, which living cells bring about.)

In data set [21] the target is Glycogen synthase kinase-3 beta (Homo sapiens, UniProt P49841). The data set can be described thus: Binding affinity to recombinant human GSK-3beta assessed as covalent bond formation between compound and enzyme by measuring mass changes by […] analysis. Put shortly: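 Human recombinant GSK-3β (10 μM stock in 50 mM HEPES, 1 mM EDTA, 2 mM EGTA, 15 mM Mg(OAc)2) was incubated with compound in DMSO (1.6 μL of 500 μM into 14.4 μL) at 30 °C with shaking for 30 min. Intact protein was run on C4 LC over a 5–100% acetonitrile/0.1% formic acid gradient into positive-ion Q-TOF MS, and mass shift was read.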

Data set [22] can be described thus: AUClast in ICR mouse at 15 mg/kg, ip administered as single dose measured upto 8 hrs by LC-MS/MS analysis. The settings on record: in vivo. The format is ADME, organism-based. Also on record: route intraperitoneal, dose 15 mg/kg, time <=8. A digest of the protocol: as §2
The nature of data set [23]: Induction in caspase-mediated apoptosis in human NB-4 cells assessed as necrotic cells at 25 uM incubated for 24 hrs in presence of Z-VAD-FMK by Annexin V-FITC/propidium iodide staining based flow cytometry analysis (reference value: 0.167%). The format is functional.

Sequence of Glycogen synthase kinase-3 beta (P49841 whole entry, looked up): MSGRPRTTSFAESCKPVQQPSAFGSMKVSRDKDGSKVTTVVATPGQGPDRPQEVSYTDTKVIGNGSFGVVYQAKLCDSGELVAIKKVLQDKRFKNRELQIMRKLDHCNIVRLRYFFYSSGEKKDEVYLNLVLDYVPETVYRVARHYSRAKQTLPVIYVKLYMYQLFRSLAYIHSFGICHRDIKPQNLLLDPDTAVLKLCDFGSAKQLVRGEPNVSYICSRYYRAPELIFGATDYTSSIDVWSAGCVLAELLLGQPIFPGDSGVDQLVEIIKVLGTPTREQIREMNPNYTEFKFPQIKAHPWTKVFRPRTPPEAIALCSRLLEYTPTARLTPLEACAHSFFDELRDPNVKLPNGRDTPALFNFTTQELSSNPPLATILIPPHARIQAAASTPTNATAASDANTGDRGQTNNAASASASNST

On to `C=CC(=O)N1C(=O)CC(c2ccc(F)cc2)Sc2ccccc21` (stereo not drawn), for which the Activity in [1] is 1.77%; in data set [2], 4.51%; in data set [3] it was 7.42%; in data set [4], 4.39%; in data set [8], 46.8%; in data set [10] it was 1.32%. Besides, the Activity in [11] was 1.59%; in [14], 14.8%; in [15], 2.88%; in data set [16] it was 0.508%; in data set [17], 0.773%; in data set [18], 14.2%. The Activity in [23] is given as 1.38%. In addition, the result in data set [5] and in data set [21] was Active. Moreover, the viability at 25 µM in data set [6] was determined as 36.4%. In [7], the pIC50 was 4.58. The viability at 24 h, 100 µM in data set [9] is greater than 70%. In [12], the viability at 100 µM was 72.2%. The compound also had an AUC in data set [13] of 10838.33 ng·h/mL. In data set [19], the viability at 12.5 µM is 77%. In addition, the viability at 24 h, up to 50 µM in data set [20] was greater than 80%. The same compound registered an AUC(0-t) at 8 h in data set [22] of 3500 ng·h/mL.
